Test results reported in ChEMBL document CHEMBL1649443, “Novel S-adenosylmethionine decarboxylase inhibitors for the treatment of human African trypanosomiasis” (Antimicrob Agents Chemother, 2009).
The source made the active and inactive calls.

Key:
[1] = AUC in mouse blood at 50 mg/kg, ip administered as single dose; type: ADME, organism-based; set-up: dose 50 mg/kg, route intraperitoneal
[2] = AUC in rat at 10 mg/kg, po; type: ADME, organism-based; set-up: dose 10 mg/kg, route oral; conditions: plasma
Method in brief: (§1)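 Rat groups of six, split into two subgroups to limit blood collections, dosed i.v. or p.o. Blood sampled at 15 min, 30 min, 2 h, 4 h, 8 h and 24 h. Drug levels measured by LC-MS-MS. Two separate rat studies were run.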

[3] = Metabolic stability in human liver microsomes assessed as intrinsic clearance up to 45 mins by LC/MS/MS analysis; type: ADME, Microsome
[4] = Cmax in mouse brain at 50 mg/kg, ip administered as single dose; type: ADME, organism-based; set-up: dose 50 mg/kg, route intraperitoneal
[5] = Metabolic stability in human hepatocytes assessed as intrinsic clearance up to 45 mins by LC/MS/MS analysis; type: ADME, cell-based, Liver, Hepatocyte
[6] = Metabolic stability in rat hepatocytes assessed as intrinsic clearance up to 45 mins by LC/MS/MS analysis; type: ADME, cell-based, Liver, Hepatocyte
[7] = Metabolic stability in rat liver microsomes assessed as intrinsic clearance up to 45 mins by LC/MS/MS analysis; type: ADME, Microsome
[8] = Protein binding in mouse plasma at pH 7.4 after 4 hrs; type: ADME, cell-free; conditions: read-out: PPB (converted)
Rattus norvegicus [9] = assay: Volume of distribution at steady state in rat at 3 mg/kg, iv; type: ADME, organism-based; set-up: dose 3 mg/kg, route intravenous; conditions: in vivo
[10] = AUC in mouse brain at 50 mg/kg, ip administered as single dose; type: ADME, organism-based; set-up: dose 50 mg/kg, route intraperitoneal
CYP2C19 = CYP2C19 (Homo sapiens, UniProt P33261); assay: (§2) Inhibition of human cytochrome P450 2C19; conditions: human
Chain of CYP2C19 (P33261 whole entry): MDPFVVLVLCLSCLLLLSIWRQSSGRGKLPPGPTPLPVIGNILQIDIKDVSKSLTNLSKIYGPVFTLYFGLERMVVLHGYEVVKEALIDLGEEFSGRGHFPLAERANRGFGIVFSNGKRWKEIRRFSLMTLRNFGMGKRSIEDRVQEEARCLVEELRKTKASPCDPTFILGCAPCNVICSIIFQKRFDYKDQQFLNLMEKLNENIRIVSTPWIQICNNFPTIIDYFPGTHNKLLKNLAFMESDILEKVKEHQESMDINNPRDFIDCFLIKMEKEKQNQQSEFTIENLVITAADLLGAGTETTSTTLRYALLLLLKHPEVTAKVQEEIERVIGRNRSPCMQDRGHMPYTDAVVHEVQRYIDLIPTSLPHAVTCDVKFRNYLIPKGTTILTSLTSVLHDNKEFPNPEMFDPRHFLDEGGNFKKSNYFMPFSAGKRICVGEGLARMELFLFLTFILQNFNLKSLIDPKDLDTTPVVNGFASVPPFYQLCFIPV

[11] = test system: Trypanosoma brucei brucei; assay: Antiparasitic activity against Trypanosoma brucei brucei STIB 795 infected in mouse assessed as mean survival days at 50 mg/kg, ip qd for 4 days administered on 3rd day of infection (reference value: 6.75 days); type: functional; conditions: route intraperitoneal
[12] = Oral bioavailability in rat at 10 mg/kg, po; type: ADME, organism-based; conditions: in vivo; method in brief: as §1
[13] = Permeability of the compound after 4 hrs by PAMPA assay; type: ADME; conditions: read-out: permeability
[14] = test system: Trypanosoma brucei brucei; assay: Antiparasitic activity against Trypanosoma brucei brucei LAB 110 EATRO infected in mouse assessed as mean survival days at 50 mg/kg/day, ip qd for 7 days administered on 1st day of infection and measured through day 40 post infection; type: functional; conditions: route intraperitoneal
Method in brief: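 Mice in groups of five, infected i.p. on day 0 with 2.5 × 10^5 T. b. brucei LAB 110 EATRO parasites; i.p. dosing began day 1. Parasitemia checked twice weekly by microscopy of at least 20 fields of wet blood smears through day 40, with animals considered cured only when clear through day 40.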

CYP3A4 = CYP3A4 (Homo sapiens, UniProt P08684); assay: (§3) Inhibition of human cytochrome P450 3A4; conditions: human
Chain of CYP3A4 (P08684 whole entry): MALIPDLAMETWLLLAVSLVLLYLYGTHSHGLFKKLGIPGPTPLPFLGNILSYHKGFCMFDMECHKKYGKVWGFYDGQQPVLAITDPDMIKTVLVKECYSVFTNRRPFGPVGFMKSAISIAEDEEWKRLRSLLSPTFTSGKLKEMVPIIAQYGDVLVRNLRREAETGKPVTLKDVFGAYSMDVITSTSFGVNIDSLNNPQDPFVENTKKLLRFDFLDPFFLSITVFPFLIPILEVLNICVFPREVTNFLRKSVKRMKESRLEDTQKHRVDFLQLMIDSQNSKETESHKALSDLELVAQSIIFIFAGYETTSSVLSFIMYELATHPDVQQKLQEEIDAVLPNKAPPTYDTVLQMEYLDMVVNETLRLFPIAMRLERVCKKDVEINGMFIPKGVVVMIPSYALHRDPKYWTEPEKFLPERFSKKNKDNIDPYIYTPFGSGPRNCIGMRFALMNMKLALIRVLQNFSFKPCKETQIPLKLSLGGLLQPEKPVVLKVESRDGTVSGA

[15] = Half life in mouse at 50 mg/kg, ip administered as single dose; type: ADME, organism-based; set-up: dose 50 mg/kg, route intraperitoneal; conditions: in vivo
Rattus norvegicus [16] = assay: Half life in rat at 3 mg/kg, iv; type: ADME, organism-based; set-up: dose 3 mg/kg, route intravenous; conditions: in vivo
[17] = Cmax in mouse blood at 50 mg/kg, ip administered as single dose; type: ADME, organism-based; set-up: dose 50 mg/kg, route intraperitoneal
[18] = AUC in rat at 3 mg/kg, iv; type: ADME, organism-based; set-up: dose 3 mg/kg, route intravenous; conditions: plasma
[19] = Protein binding in human plasma at pH 7.4 after 4 hrs; type: ADME, cell-free; conditions: read-out: PPB (converted)
CYP2C9 = CYP2C9 (Homo sapiens, UniProt P11712); assay: (§4) Inhibition of human cytochrome P450 2C9; conditions: human
Chain of CYP2C9 (P11712 whole entry): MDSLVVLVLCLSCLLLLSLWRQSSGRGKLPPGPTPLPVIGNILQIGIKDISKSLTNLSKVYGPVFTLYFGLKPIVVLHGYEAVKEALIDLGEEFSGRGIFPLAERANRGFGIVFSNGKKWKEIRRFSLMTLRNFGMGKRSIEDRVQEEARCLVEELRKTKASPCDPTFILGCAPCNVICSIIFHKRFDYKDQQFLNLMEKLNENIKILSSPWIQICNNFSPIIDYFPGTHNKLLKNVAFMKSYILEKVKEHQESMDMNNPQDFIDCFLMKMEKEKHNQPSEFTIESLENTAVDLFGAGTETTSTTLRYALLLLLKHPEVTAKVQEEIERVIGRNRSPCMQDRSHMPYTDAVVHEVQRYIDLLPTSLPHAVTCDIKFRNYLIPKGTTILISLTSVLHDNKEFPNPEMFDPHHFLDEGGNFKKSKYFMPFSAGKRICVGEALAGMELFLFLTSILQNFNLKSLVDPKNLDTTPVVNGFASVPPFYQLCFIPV

[20] = test system: Trypanosoma brucei brucei; assay: Antiparasitic activity against Trypanosoma brucei brucei LAB 110 EATRO infected in mouse assessed as mean survival days at 50 mg/kg/day, ip administered on 1st day of infection and measured through day 40 post infection; conditions: route intraperitoneal
[21] = test system: Trypanosoma brucei brucei; assay: Antiparasitic activity against Trypanosoma brucei brucei LAB 110 EATRO infected in mouse assessed as parasitemia cure incidence at 50 mg/kg/day, ip administered on 1st day of infection and measured through day 40 post infection
[22] = Half life in rat at 10 mg/kg, po; type: ADME, organism-based; set-up: dose 10 mg/kg, route oral; conditions: in vivo; method in brief: as §1
[23] = test system: Trypanosoma brucei brucei; assay: Antiparasitic activity against Trypanosoma brucei brucei STIB 795 infected in mouse assessed as parasitemia cure incidence at 50 mg/kg, ip qd for 4 days administered on 3rd day of infection; type: functional, organism-based; set-up: dose 50 mg/kg
in vivo = conditions: mouse, brain, ip, 50 mg/kg
[24] = Tmax in rat at 10 mg/kg, po; type: ADME, organism-based; set-up: dose 10 mg/kg, route oral; conditions: in vivo; method in brief: as §1
[25] = Cmax in rat at 10 mg/kg, po; type: ADME, organism-based; set-up: dose 10 mg/kg, route oral; conditions: in vivo; method in brief: as §1
[26] = test system: Trypanosoma brucei rhodesiense; assay: Antiparasitic activity against Trypanosoma brucei rhodesiense STIB 900 clone after 72 hrs by Alamar blue assay; type: functional, organism-based; conditions: STIB 900, 72 h
CYP2D6 = CYP2D6 (Homo sapiens, UniProt P10635); assay: (§5) Inhibition of human cytochrome P450 2D6; conditions: human
Chain of CYP2D6 (P10635 whole entry): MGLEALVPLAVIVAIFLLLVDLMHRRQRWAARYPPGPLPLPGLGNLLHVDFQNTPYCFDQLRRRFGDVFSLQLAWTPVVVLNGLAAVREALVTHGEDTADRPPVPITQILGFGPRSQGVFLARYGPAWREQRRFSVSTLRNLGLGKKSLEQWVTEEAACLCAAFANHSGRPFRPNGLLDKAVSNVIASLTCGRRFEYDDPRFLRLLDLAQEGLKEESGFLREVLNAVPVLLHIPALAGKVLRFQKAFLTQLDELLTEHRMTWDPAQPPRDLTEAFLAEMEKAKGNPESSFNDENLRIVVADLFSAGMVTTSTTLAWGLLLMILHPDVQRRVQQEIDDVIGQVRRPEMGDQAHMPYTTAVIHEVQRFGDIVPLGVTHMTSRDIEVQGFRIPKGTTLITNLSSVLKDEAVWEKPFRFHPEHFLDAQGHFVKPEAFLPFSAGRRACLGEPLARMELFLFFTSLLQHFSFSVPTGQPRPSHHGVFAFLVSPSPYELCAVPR

CYP1A2 = target: T1, CYP1A2 (Homo sapiens, UniProt P05177); assay: (§6) Inhibition of human cytochrome P450 1A2; conditions: human
T1 sequence (P05177 whole entry): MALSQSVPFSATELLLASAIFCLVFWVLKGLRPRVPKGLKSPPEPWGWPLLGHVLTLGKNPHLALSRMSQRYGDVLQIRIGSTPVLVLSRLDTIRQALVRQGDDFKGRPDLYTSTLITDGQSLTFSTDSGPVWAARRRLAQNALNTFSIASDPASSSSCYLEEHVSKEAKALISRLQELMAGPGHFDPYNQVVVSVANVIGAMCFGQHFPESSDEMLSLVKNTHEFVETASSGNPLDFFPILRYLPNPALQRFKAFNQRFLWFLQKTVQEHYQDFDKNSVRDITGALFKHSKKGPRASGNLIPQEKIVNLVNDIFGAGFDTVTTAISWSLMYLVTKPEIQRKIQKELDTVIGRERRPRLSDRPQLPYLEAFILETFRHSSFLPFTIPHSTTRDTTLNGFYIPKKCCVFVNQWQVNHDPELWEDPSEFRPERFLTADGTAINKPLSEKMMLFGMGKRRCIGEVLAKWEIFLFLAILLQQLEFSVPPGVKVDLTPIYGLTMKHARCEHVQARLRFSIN

[27] = test system: Trypanosoma brucei brucei; assay: Antiparasitic activity against Trypanosoma brucei brucei LAB 110 EATRO infected in mouse assessed as parasitemia cure incidence at 50 mg/kg/day, ip qd for 7 days administered on 1st day of infection and measured through day 40 post infection; type: functional, organism-based
[28] = Kinetic solubility in phosphate-buffered saline at pH 7.4 after 16 to 24 hrs by UV spectrophotometry
Cytochrome P450 2C19 = Cytochrome P450 2C19 (Homo sapiens, UniProt P33261); assay: as §2
Chain of Cytochrome P450 2C19 (P33261 whole entry): as the sequence (P33261 whole entry) above

Cytochrome P450 3A4 = Cytochrome P450 3A4 (Homo sapiens, UniProt P08684); assay: as §3
Chain of Cytochrome P450 3A4 (P08684 whole entry): as the sequence (P08684 whole entry) above

Cytochrome P450 2C9 = Cytochrome P450 2C9 (Homo sapiens, UniProt P11712); assay: as §4
Chain of Cytochrome P450 2C9 (P11712 whole entry): as the sequence (P11712 whole entry) above

Cytochrome P450 2D6 = Cytochrome P450 2D6 (Homo sapiens, UniProt P10635); assay: as §5
Chain of Cytochrome P450 2D6 (P10635 whole entry): as the sequence (P10635 whole entry) above

Cytochrome P450 1A2 = target: T2, Cytochrome P450 1A2 (Homo sapiens, UniProt P05177); assay: as §6
T2 sequence (P05177 whole entry): T1 sequence (P05177 whole entry)

Row | Compound | AUC [1] [ng·h/mL] | CLint scaled [3] [mL/min/kg] | Cmax [4] [ng/mL] | CLint scaled [5] [mL/min/kg] | CLint scaled [6] [mL/min/kg] | CLint scaled [7] [mL/min/kg] | fraction unbound at 4 h [8] | AUC [10] [ng·h/mL] | IC50 (CYP2C19) [µM] | IC50 (CYP3A4) [µM] | half-life [15] [h] | Cmax [17] [ng/mL] | fraction unbound at 4 h [19] | IC50 (CYP2C9) [µM] | Kp (in vivo) | IC50 [26] [µM] | IC50 (CYP2D6) [µM] | IC50 (CYP1A2) [µM] | solubility kinetic [28] [µg/mL] | other results
1 | Cc1nc(N)c2ncn([C@@H]3O[C@H](CN(C)C/C=C\CN)[C@@H](O)[C@H]3O)c2n1 | 17900 | < 4.2 | 660 | < 4.2 | < 11 | < 11 | 0.643 | 1300 | > 5 | > 5 | 7.43 | 36900 | 0.588 | > 5 | 7.28 | 0.0001 | > 5 | > 5 | > 49 | AUC [2]: 49 ng·h/mL; Vdss (Rattus norvegicus [9]): 853 L/kg; Survival [11]: >30 days; bioavailability [12]: 2.1%; Papp at 4 h [13]: 0.22 ×10⁻⁶ cm/s; Survival [14]: >40 days; t1/2 (Rattus norvegicus [16]): 3.17 h; AUC [18]: 681 ng·h/mL; Survival [20]: >40 days; Activity [21]: Active; half-life [22]: 1.53 h; Activity [23]: Active; Tmax [24]: 0.25 h; Cmax [25]: 39 ng/mL; Activity [27]: Active
2 | CN(C/C=C\CN)C[C@H]1O[C@@H](n2cnc3c(N)ncnc32)[C@H](F)[C@@H]1O | 16300 | < 4.2 | 30 | < 4.2 | < 11 | < 11 | 0.523 | 140 | – | – | 1.93 | 33000 | 0.767 | – | 0.86 | 0.172 | – | – | > 47 | IC50 (Cytochrome P450 2C19): > 5 µM; IC50 (Cytochrome P450 3A4): > 5 µM; IC50 (Cytochrome P450 2C9): > 5 µM; IC50 (Cytochrome P450 2D6): > 5 µM; IC50 (Cytochrome P450 1A2): > 5 µM
3 | CN(C/C=C\CN)C[C@H]1O[C@@H](n2cnc3c(N)nc(Cl)nc32)[C@H](O)[C@@H]1O | 22100 | < 4.2 | 110 | < 4.2 | < 11 | < 11 | 0.578 | 400 | > 5 | > 5 | 1.66 | 39000 | 0.61 | > 5 | 1.79 | 0.259 | > 5 | > 5 | > 51 | –
